AHR activator = AHR activators, primary screen, cell-based, luminescence, luciferase reporter, human; AHR-responsive luciferase reporter cells; activation, % at 5 µM; 320,000 tested, 2.5% active; AID 2796, 2010; in the data active = activation above about 47%
ABCB6 inh MLPCN = ABCB6 transporter inhibitors, primary screen, K562-ABCB6 cells, flow cytometry, MLPCN library | fluorescence ratio to DMSO, % at 10 µM | AID 602162, 2011 | K562-ABCB6 porphyrin accumulation, 1 h; active compounds read low | 360,000 tested, 0.19% active | ATP-binding cassette sub-family B member 6 (Homo sapiens), Q9NP58;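 active = fluorescence ratio to DMSO below 75%, the collection mean minus 3 SD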;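 note: signal is porphyrin accumulated inside mitochondria; lower ratio means ABCB6 inhibition with less porphyrin fluorescence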
FXN GAA850 act = FXN promoter activators, primary screen, cell-based, luciferase luminescence, HEK293 lucGAA850; HEK293 lucGAA850 FXN promoter luciferase reporter, 24 h; percent of 10 µM SAHA response; activation, % at 6 µM; 360,000 tested, 0.56% active;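 active = activation above the average of all compounds screened plus 3 SD, cutoff fixed separately per campaign, cut at about 7.5% in these data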
STAT3 activator = IL-6 driven STAT3 reporter potentiators, primary screen, U3A cells, luciferase, luminescence, MLSCN library | IL-6 STAT3-luciferase reporter; 100% = signal with IL-6 EC80 alone | activation (% of control), % at 5.6 µM | 190,000 tested, 0.91% active;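 active = activation above the screen-wide mean of compound activation plus 3 SD, cut at about 130% in these data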
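Material: human STAT1-deficient U3A cells with stable STAT3-luciferase reporter / Probe or stimulus: IL-6 stimulus at 33 ng/mL final / Schedule: 1 h compound pre-exposure, 6 h IL-6 stimulation, 37 °C / Technique: luminescence / Read-out basis: percent of IL-6-only median luminescence / Control set: IL-6-only high control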
AHR act cf = AHR activators, confirmation, cell-based, luminescence, luciferase reporter, human | activation, % at 9 µM | shares compounds with AHR activator | 2,300 tested, 87% active | human cells, AHR-responsive luciferase reporter; in the data active = activation above about 49%;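 note: HepG2 hepatoma cells carrying a DRE-driven firefly luciferase reporter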
PXR counter = human PXR activators, counter-screen for AHR activator project, cell-based, luciferase luminescence | shares compounds with AHR activator | 2,300 tested, 88% active | cell-based PXR reporter | activation, % at 11.6 µM; in the data active = activation above about 11%;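 note: human hepatoma DPX-2 cells expressing full-length human PXR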
Target sequence (O75469 whole entry, looked up): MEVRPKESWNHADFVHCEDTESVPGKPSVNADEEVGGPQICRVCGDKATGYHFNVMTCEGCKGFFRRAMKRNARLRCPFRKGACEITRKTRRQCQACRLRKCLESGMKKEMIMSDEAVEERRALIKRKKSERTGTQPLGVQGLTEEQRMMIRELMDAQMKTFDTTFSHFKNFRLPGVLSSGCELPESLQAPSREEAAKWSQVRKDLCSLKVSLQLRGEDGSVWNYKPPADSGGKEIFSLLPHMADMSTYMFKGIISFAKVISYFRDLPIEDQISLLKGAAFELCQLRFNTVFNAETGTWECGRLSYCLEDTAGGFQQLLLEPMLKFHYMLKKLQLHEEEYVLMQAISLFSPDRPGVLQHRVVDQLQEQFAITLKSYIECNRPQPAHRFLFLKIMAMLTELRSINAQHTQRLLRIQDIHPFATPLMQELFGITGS
Numbers stand for hits; n = inactive; x = no result shown. This is a sample that favours compounds with a hit; in the whole collection about 3.3% have one here.

SMILES	AHR activator	ABCB6 inh MLPCN	FXN GAA850 act	STAT3 activator	AHR act cf	PXR counter
Cc1ccc(C)c(Nc2nc3ccccc3n3cnnc23)c1	n	n	n	x	x	x
Cc1ccc(C)c(-c2csc(-c3cccnc3)n2)c1	n	n	n	x	x	x
C=CCNc1nc(N2CCCC2)nc2ccccc12	83.8	n	n	n	n	11.7
CN(Cc1ccc2c(c1)OCCO2)C(=O)CSc1ncnc2sccc12	n	n	n	x	x	x
Cc1ccc(/C=N/Nc2nc3ccccc3s2)o1	111	n	n	n	113	14
Cc1cc(C)nc(NS(=O)(=O)c2ccc(NC(=O)c3cccs3)cc2)n1	n	n	n	n	x	x
Fc1ccc(Nc2cccc3nccnc23)cc1	137.4	n	n	n	57.7	13.1
O=C(Nc1ccc(-c2nc3cccnc3s2)cc1)c1ccc(Cl)nc1	86.1	n	n	x	n	11.2
Nc1nc(NCC2CCCO2)nc(Nc2cccc(Cl)c2)c1[N+](=O)[O-] (stereo not drawn)	99	n	n	x	n	16
CCCCNC(=O)c1nc(C2CCN(S(=O)(=O)c3c(F)cccc3F)CC2)oc1-c1cccc(C(F)(F)F)c1	x	n	x	x	x	x
Cc1ccc(OCC(=O)NC(=S)Nc2cccc(C)n2)cc1	n	n	n	n	x	x
CN1CCN(CC(=O)Nc2c(C(=O)c3ccccc3)oc3ccccc23)CC1	79	n	n	x	61	20
CC1CCN(C(=O)Cn2nnc(-c3ccccc3)n2)CC1	n	n	n	x	x	x
CC(=O)c1c(C)nc(-c2ccc(Cl)cc2)nc1N	91.7	n	n	n	129.6	33.2
N/C(=N\OC(=O)c1ccccc1Cl)c1cccnc1	102.1	n	n	n	103.9	n
COC(=O)c1[nH]nc2c1C(=O)N(Cc1ccccc1)C2=O	n	n	n	n	x	x
O=C(Nc1ccccc1C(=O)Nc1ccccc1)c1cccs1	92	n	n	x	89	30
O=C(O)CC1Cc2ccccc2C1C(=O)O (stereo not drawn)	x	n	n	x	x	x
Clc1ccc2oc(-c3cccnc3)nc2c1	n	n	n	n	x	x
CCn1nc(NC(=O)c2ccncc2)c2cc3ccc(C)cc3nc21	n	n	n	n	x	x
CC1(C)C2CCC(C2)C1C/C=N/NC(N)=S (stereo not drawn)	n	n	n	x	x	x
c1ccc(-c2nc(NCCCn3ccnc3)c3ccccc3n2)cc1	81.8	n	n	n	89.2	75.6
Cc1ccc(/C=N/Nc2nc3ccccc3[nH]2)s1	109	n	n	n	143	30
CCc1ccccc1S(=O)(=O)Cc1ccc(C(=O)N2CCN(c3ccccn3)CC2)o1	83.9	n	n	n	65.2	106.9
Cc1ccc(C(=O)N/N=C/c2ccc(-c3ccccc3[N+](=O)[O-])o2)cn1	93.1	n	n	n	109.3	15.6
SMILES	AHR activator	ABCB6 inh MLPCN	FXN GAA850 act	STAT3 activator	AHR act cf	PXR counter
CN1CCN(C(=O)c2ccc(-c3nn(C)c(=O)c4ccccc34)cc2)CC1	n	n	n	n	x	x
Cc1cccn2c(=O)c(C=O)c(N3CCN(c4ccccc4)CC3)nc12	95.2	n	n	n	81.0	65.2
Cc1ccc(/C=N/NC(=O)c2cccs2)s1	130	n	n	n	n	28
CCOC(=O)c1[nH]c2cc3c(cc2c1NC(=O)CN1CCCCC1C)OCO3 (stereo not drawn)	96.9	x	x	n	91.7	181.8
O=[N+]([O-])c1ccccc1S(=O)c1ccccc1[N+](=O)[O-]	x	n	x	x	x	x
Cc1ccc(S(=O)(=O)/N=C2\C=C(Nc3ccc(O)cc3)C(=O)c3ccccc32)cc1	n	x	n	x	x	x
CCN(c1ccccc1)c1nc2ccsc2c(=O)s1	n	n	n	n	x	x
Cc1ccc2cc3c(NC(=O)c4ccco4)nn(C)c3nc2c1	81.7	n	n	n	97.0	n
COc1ccc(NC(=O)c2cc(S(=O)(=O)N3CCCCC3)c[nH]2)c(OC)c1	n	n	n	x	x	x
O=C(Nc1cccc(C(=O)Nc2ccc(Br)cc2)c1)c1ccccc1	89.1	n	n	x	n	22.5
COc1ccc(C(CC(=O)O)N2C(=O)CCC2=O)cc1 (stereo not drawn)	n	n	n	x	x	x
Cc1cccc(-n2ncc3c2CCCC3NC(=O)c2ccncc2)c1C (stereo not drawn)	x	n	n	x	x	x
Cc1nc2ncnn2c(C)c1Cc1c(Cl)cccc1Cl	n	n	n	n	x	x
[O-][n+]1onc2c3cc(-c4ccccc4)nnc3ccc21	88.1	n	n	n	107.6	x
O=C(CCn1c(=O)sc2ccccc21)Nc1nc2ccccc2s1	106.2	n	n	n	n	97.8
COc1ccc(CCNC(=S)NC(=O)c2ccccc2)cc1C	n	n	n	x	x	x
CC1(C)CC(=O)C2=C(C1)N1C(=C(C#N)C2c2ccc(Cl)cc2)N=C(N)c2ccccc21 (stereo not drawn)	96.7	n	n	n	n	159.3
CCOC(=O)C1CCN(S(=O)(=O)c2ccc(C)cc2)CC1	n	n	n	n	x	x
Cc1ccc2oc(-c3cccc(N)c3)nc2c1	110.1	n	n	n	106.7	10.1
COc1cccc(NC(=O)c2ccc3nsnc3c2)c1	n	n	n	x	x	x
CCC(CC)C(=O)Nc1nnc(S(=O)(=O)N2CCCc3ccccc32)s1	n	n	n	x	x	x
Cc1cc(C)n2ncc(C(=O)Nc3cccc(O)c3)c2n1	n	n	n	n	x	x
O=C(c1cc(-c2ccccc2Cl)on1)N1CCN(C(=O)c2ccco2)CC1	n	n	n	n	x	x
Cc1cc(N2CCN(C(c3ccnc4ccccc34)c3nnnn3-c3c(C)cccc3C)CC2)c2ccccc2n1 (stereo not drawn)	x	n	x	x	x	x
CCOC(=O)c1ccccc1NC(=O)c1c(O)c2ccccc2n(CC)c1=O	n	n	n	n	x	x
SMILES	AHR activator	ABCB6 inh MLPCN	FXN GAA850 act	STAT3 activator	AHR act cf	PXR counter
Cc1nc(-c2ccc(C(F)(F)F)cc2)sc1C(=O)NN	86	n	n	x	n	14
COc1ccc(-n2nc3cc(C)c(N)cc3n2)cc1Cl	n	n	n	x	x	x
Nc1cccc2[nH]c(=O)c3ccccc3c12	x	n	n	x	x	x
O=C(N/N=C/c1sc(=O)[nH]c1-[n+]1ccc2ccccc2c1)c1ccccc1[O-]	83.8	n	n	x	71.3	11.5
CC(C)OC(=O)/C(=C/c1ccc2c(c1)c1ccccc1n2C)NC(=O)c1ccccc1	79.7	n	n	n	97.0	182.9
Cc1ccc(/C=N/n2cc(-c3ccccc3)[nH]c2=S)s1	96.0	n	n	n	84.5	x
Cc1cnc(C(=O)OCC(=O)Nc2cc(S(=O)(=O)N3CCOCC3)ccc2Cl)cn1	n	n	n	x	x	x

Assay outcomes from PubChem.
